Data published in ChEMBL document CHEMBL3393034, “Discovery of piperidine ethers as selective orexin receptor antagonists (SORAs) inspired by filorexant” (Bioorg Med Chem Lett, 2015).
≈ marks a conversion by molar mass, not a printed value. Calls of active or inactive are those of the source. The rule behind the calls is not given here.

Columns and labels:
[1] = molecular target: T1, Orexin/Hypocretin receptor type 1 (Homo sapiens, UniProt O43613); assay: Antagonist activity at human OX1R by radioligand displacement assay
T1 sequence (O43613 whole entry): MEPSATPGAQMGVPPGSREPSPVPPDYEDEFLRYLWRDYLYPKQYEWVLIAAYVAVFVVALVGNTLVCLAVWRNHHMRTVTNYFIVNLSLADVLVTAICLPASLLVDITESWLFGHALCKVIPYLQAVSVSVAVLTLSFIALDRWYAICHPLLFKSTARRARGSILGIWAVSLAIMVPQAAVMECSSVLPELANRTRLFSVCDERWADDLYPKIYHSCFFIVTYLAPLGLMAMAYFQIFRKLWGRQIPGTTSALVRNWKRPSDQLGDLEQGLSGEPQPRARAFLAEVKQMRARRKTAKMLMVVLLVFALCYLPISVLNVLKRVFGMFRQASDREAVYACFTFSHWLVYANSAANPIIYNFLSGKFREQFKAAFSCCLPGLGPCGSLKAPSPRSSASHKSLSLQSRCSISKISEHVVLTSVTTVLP
Summary of the method: (§1)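 Radioligand-displacement binding assay at the human orexin receptor; affinity expressed as Ki; data for racemates unless otherwise noted.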

Orexin receptor type 2 [2] = molecular target: T2, Orexin receptor type 2 (Homo sapiens, UniProt O43614); assay: Antagonist activity at human OX2R by radioligand displacement assay; summary of the method: as §1
T2 sequence (O43614 whole entry): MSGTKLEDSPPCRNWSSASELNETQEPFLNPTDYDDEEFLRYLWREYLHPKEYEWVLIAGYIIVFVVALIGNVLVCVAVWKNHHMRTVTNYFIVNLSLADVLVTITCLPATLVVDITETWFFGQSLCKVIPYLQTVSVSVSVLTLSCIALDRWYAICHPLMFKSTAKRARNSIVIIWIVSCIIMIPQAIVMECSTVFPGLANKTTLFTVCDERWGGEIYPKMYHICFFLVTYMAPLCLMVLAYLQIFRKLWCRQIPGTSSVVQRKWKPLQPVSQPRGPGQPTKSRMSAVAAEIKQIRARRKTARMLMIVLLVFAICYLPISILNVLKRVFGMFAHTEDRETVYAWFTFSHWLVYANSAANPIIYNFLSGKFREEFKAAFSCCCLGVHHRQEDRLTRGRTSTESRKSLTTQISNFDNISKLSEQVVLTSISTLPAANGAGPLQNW

Homo sapiens = species: Homo sapiens; assay: Selectivity ratio of Ki for human OX1R to Ki for human OX2R
Summary of the method: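 Selectivity index for OX2R over OX1R, calculated from radioligand-displacement binding Ki values at the two human receptors.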

Rattus norvegicus [3] = assay: Ex vivo receptor occupancy of OX2R in rat at 30 mg/kg, po after 30 mins; assay type: functional
Summary of the method: (§2)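 Rats received a single 30 mg/kg oral dose. Receptor occupancy, plasma level and CSF level were determined at t = 30 min.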

[4] = AUC in Sprague-Dawley rat at 30 mg/kg, po; conditions: plasma
[5] = AUC in Sprague-Dawley rat at 10 mg/kg, po; assay type: ADME, organism-based; design: dose 10 mg/kg, route oral; conditions: plasma
Summary of the method: (§3)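 Sprague–Dawley rats were dosed intravenously at 2 mg/kg and orally at 10 mg/kg. Readouts were clearance (mL/min/kg), terminal half-life, plasma AUC (µM•h) and oral bioavailability (%).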

[6] = Fraction unbound in human plasma; assay type: ADME, cell-free
[7] = Oral bioavailability in beagle dog at 3 mg/kg; assay type: ADME, organism-based, Canis lupus familiaris; conditions: in vivo
Summary of the method: (§4)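 Beagle dogs were dosed intravenously at 0.125 mg/kg and orally at 3 mg/kg. Readouts were clearance (mL/min/kg), terminal half-life, and oral AUC (µM•h), Cmax (µM), Tmax (h) and bioavailability (%).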

[8] = Drug uptake in rat CSF at 30 mg/kg, po after 30 mins; assay type: ADME, organism-based; design: dose 30 mg/kg, route oral; conditions: cerebrospinal fluid, read-out: Drug uptake; summary of the method: as §2
[9] = Clearance in Sprague-Dawley rat at 2 mg/kg, iv; assay type: ADME, organism-based; design: dose 2 mg/kg, route intravenous; conditions: in vivo; summary of the method: as §3
Rattus norvegicus [10] = assay: Effect on sleep-wake cycle in rat assessed as increase in delta sleep at 30 mg/kg, po after 30 mins relative to vehicle-treated control; assay type: functional, organism-based; design: dose 30 mg/kg
Summary of the method: (§5)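 EEG-telemetry in rats, 30 mg/kg oral versus vehicle (20% vitamin E TPGS). Dosing was at 09:00 in the active phase (ZT 17:00, 7 h before lights on), recorded from 30 min pre-dose to 2 h post-dose. Active wake, light, delta and REM sleep were scored as means in 10-min bins. Balanced crossover over 3 consecutive days, N=6.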

[11] = Clearance in beagle dog at 0.125 mg/kg, iv; assay type: ADME, organism-based, Canis lupus familiaris; design: dose 0.125 mg/kg, route intravenous; conditions: in vivo; summary of the method: as §4
[12] = Aqueous solubility of the compound at pH 7; assay type: physicochemical; conditions: aqueous medium
[13] = Plasma concentration in rat at 30 mg/kg, po after 30 mins; assay type: ADME, organism-based; design: dose 30 mg/kg, route oral; summary of the method: as §2
[14] = Oral bioavailability in Sprague-Dawley rat at 10 mg/kg; assay type: ADME, organism-based; conditions: in vivo; summary of the method: as §3
[15] = Half life in beagle dog at 0.125 mg/kg, iv; assay type: ADME, organism-based, Canis lupus familiaris; design: dose 0.125 mg/kg, route intravenous; conditions: in vivo; summary of the method: as §4
[16] = Cmax in beagle dog at 3 mg/kg, po; assay type: ADME, organism-based, Canis lupus familiaris; design: dose 3 mg/kg, route oral; conditions: in vivo; summary of the method: as §4
[17] = Half life in Sprague-Dawley rat at 2 mg/kg, iv; assay type: ADME, organism-based; design: dose 2 mg/kg, route intravenous; conditions: in vivo; summary of the method: as §3
[18] = Cmax in Sprague-Dawley rat at 30 mg/kg, po; conditions: in vivo
Rattus norvegicus [19] = assay: Effect on sleep-wake cycle in rat assessed as increase in REM sleep at 30 mg/kg, po after 30 mins relative to vehicle-treated control; assay type: functional, organism-based; design: dose 30 mg/kg; summary of the method: as §5
Orexin receptor type 2 [20] = molecular target: T2, Orexin receptor type 2; assay: Antagonist activity at human OX2R by FLIPR assay
Summary of the method: (§6)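 Functional FLIPR readout in CHO cells engineered to overexpress the human orexin receptor; antagonism expressed as IC50.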

[21] = molecular target: T1, Orexin/Hypocretin receptor type 1; assay: Antagonist activity at human OX1R by FLIPR assay; summary of the method: as §6
[22] = Tmax in Sprague-Dawley rat at 30 mg/kg, po; conditions: in vivo
[23] = AUC in beagle dog at 3 mg/kg, po; assay type: ADME, organism-based, Canis lupus familiaris; design: dose 3 mg/kg, route oral; conditions: plasma; summary of the method: as §4
[24] = Tmax in beagle dog at 3 mg/kg, po; assay type: ADME, organism-based, Canis lupus familiaris; design: dose 3 mg/kg, route oral; conditions: in vivo; summary of the method: as §4
[25] = Plasma protein binding in human; assay type: ADME, cell-free; conditions: read-out: PPB (converted)
Rattus norvegicus [26] = assay: Effect on sleep-wake cycle in rat assessed as change in active wake at 30 mg/kg, po after 30 mins relative to vehicle-treated control; assay type: functional, organism-based; design: dose 30 mg/kg; summary of the method: as §5
[27] = Fraction unbound in rat plasma; assay type: ADME, cell-free
[28] = Plasma protein binding in rat; assay type: ADME, cell-free; conditions: read-out: PPB (converted)
[29] = Lipophilicity, log D of the compound by HPLC analysis; assay type: physicochemical
P-gp = assay: Binding affinity to human P-gp assessed as apparent passive permeability; assay type: ADME; conditions: not told
[30] = Oral bioavailability in Sprague-Dawley rat at 30 mg/kg; conditions: in vivo
[31] = Aqueous solubility of the compound at pH 2; assay type: physicochemical; conditions: aqueous medium

Cc1ccc(-n2nccn2)c(C(=O)N2C[C@H](Oc3cccc4ccccc34)CC[C@H]2C)c1 (relative stereo)
Ki [1]: 13 nM | Ki (Orexin receptor type 2 [2]): 1 nM | Ratio Ki (Homo sapiens): 13

CC1CCC(Oc2cccc3cccnc23)CN1C(=O)c1ccccc1-n1nccn1 (racemic)
Ki [1]: 760 nM | Ki (Orexin receptor type 2 [2]): 9.8 nM | Ratio Ki (Homo sapiens): 78

CC1CCC(Oc2ccnc3c(Cl)cccc23)CN1C(=O)c1ccccc1-n1nccn1 (racemic)
Ki [1]: 510 nM | Ki (Orexin receptor type 2 [2]): 0.9 nM | Ratio Ki (Homo sapiens): 567

CC1CCC(Oc2cccc3ncccc23)CN1C(=O)c1ccccc1-n1nccn1 (racemic)
Ki [1]: 1030 nM | Ki (Orexin receptor type 2 [2]): 5.1 nM | Ratio Ki (Homo sapiens): 202

CC1CCC(Oc2ccnc3c(Br)cccc23)CN1C(=O)c1ccccc1-n1nccn1 (racemic)
Ki [1]: 1100 nM | Ki (Orexin receptor type 2 [2]): 2.6 nM | Ratio Ki (Homo sapiens): 423

Cc1ccc(-n2nccn2)c(C(=O)N2CCCC(Oc3ccc(F)c(C)c3)C2)c1 (stereo unspecified)
Ki [1]: 106 nM | Ki (Orexin receptor type 2 [2]): 55 nM | Ratio Ki (Homo sapiens): 2

C[C@@H]1CC[C@@H](Oc2ccnc3c(F)cccc23)CN1C(=O)c1ccccc1-n1nccn1
Occ (Rattus norvegicus [3]): 72% | AUC [4]: 30.1 µM·h | AUC [5]: 3.9 µM·h | fraction unbound [6]: 0.03 | bioavailability [7]: 60% | concentration at 0.5 h [8]: 339 nM | clearance [9]: 22.5 mL/min/kg | Activity (Rattus norvegicus [10]): Active | clearance [11]: 6.2 mL/min/kg | Ki [1]: 965 nM | solubility [12]: 161 µM (≈ 69.5 µg/mL) | concentration at 0.5 h [13]: 9.5 µM | bioavailability [14]: 19% | half-life [15]: 42 min | Cmax [16]: 5.65 µM | half-life [17]: 24 min | Ki (Orexin receptor type 2 [2]): 0.6 nM | Cmax [18]: 15.7 µM | Activity (Rattus norvegicus [19]): Active | IC50 (Orexin receptor type 2 [20]): 18 nM | IC50 [21]: 3910 nM | Tmax [22]: 30 min | AUC [23]: 16 µM·h | Tmax [24]: 22.8 min | fraction unbound [25]: 0.029 | Activity (Rattus norvegicus [26]): Active | fraction unbound [27]: 0.03 | fraction unbound [28]: 0.04 | logD [29]: 2.35 | Papp (P-gp): 34 ×10⁻⁶ cm/s | bioavailability [30]: 50% | solubility [31]: 182 µM (≈ 78.5 µg/mL)

Cc1cc(OC2CCC(C)N(C(=O)c3ccccc3-n3nccn3)C2)c2ccccc2n1 (racemic)
Ki [1]: 3600 nM | Ki (Orexin receptor type 2 [2]): 28.9 nM | Ratio Ki (Homo sapiens): 125

C[C@@H]1CC[C@@H](Oc2nccc3ccccc23)CN1C(=O)c1ccccc1-n1nccn1 (relative stereo)
Ki (Orexin receptor type 2 [2]): 0.3 nM

CC1CCC(Oc2cc(C(F)(F)F)nc3ccccc23)CN1C(=O)c1ccccc1-n1nccn1 (racemic)
Ki (Orexin receptor type 2 [2]): 149 nM

CC1CCC(Oc2ccnc3c(F)cccc23)CN1C(=O)c1ccccc1-n1nccn1 (racemic)
Ki [1]: 910 nM | Ki (Orexin receptor type 2 [2]): 1.3 nM

C[C@@H]1CC[C@@H](Oc2ccnc3c(F)cccc23)CN1C(=O)c1ccccc1-c1ncccn1
Ki [1]: 1200 nM | Ki (Orexin receptor type 2 [2]): 0.8 nM | Ratio Ki (Homo sapiens): 1500

CC1CCC(Oc2ccnc3ccc(Br)cc23)CN1C(=O)c1ccccc1-n1nccn1 (racemic)
Ki [1]: 470 nM | Ki (Orexin receptor type 2 [2]): 5.2 nM | Ratio Ki (Homo sapiens): 90

CC1CCC(Oc2cccc3cnccc23)CN1C(=O)c1ccccc1-n1nccn1 (racemic)
Ki [1]: 415 nM | Ki (Orexin receptor type 2 [2]): 7.5 nM | Ratio Ki (Homo sapiens): 55

Cc1ccc(-n2nccn2)c(C(=O)N2CCCC(COc3ccc(F)c(C)c3)C2)c1 (stereo unspecified)
Ki [1]: 5.5 nM | Ki (Orexin receptor type 2 [2]): 8.9 nM | Ratio Ki (Homo sapiens): 0.6

CC1CCC(Oc2c(Br)cnc3ccccc23)CN1C(=O)c1ccccc1-n1nccn1 (racemic)
Ki (Orexin receptor type 2 [2]): 180 nM

Cc1ccc(-c2ncccn2)c(C(=O)N2C[C@H](COc3ccc(F)cn3)CC[C@H]2C)c1 [FILOREXANT]
Ki [1]: 2.9 nM | IC50 (Orexin receptor type 2 [20]): 17 nM | IC50 [21]: 16 nM | Ratio Ki (Homo sapiens): 9

CC1CCC(Oc2cccc3ccncc23)CN1C(=O)c1ccccc1-n1nccn1 (racemic)
Ki [1]: 900 nM | Ki (Orexin receptor type 2 [2]): 9.3 nM | Ratio Ki (Homo sapiens): 97

C[C@@H]1CC[C@@H](Oc2ccnc3c(F)cccc23)CN1C(=O)c1ccccc1-c1cccnc1
Ki [1]: 19000 nM | Ki (Orexin receptor type 2 [2]): 63 nM | Ratio Ki (Homo sapiens): 302

O=C(c1ccccc1-n1nccn1)N1CCC(F)(F)[C@@H](Oc2ccc3ccccc3n2)C1
Ki [1]: 1.3 nM | Ki (Orexin receptor type 2 [2]): 521 nM

Cc1ccc(-n2nccn2)c(C(=O)N2CCCC(Oc3cccc4ccccc34)C2)c1 (stereo unspecified)
Ki [1]: 9 nM | Ki (Orexin receptor type 2 [2]): 18 nM | Ratio Ki (Homo sapiens): 0.5

CC1CCC(Oc2ccnc3ccccc23)CN1C(=O)c1ccccc1-n1nccn1 (racemic)
Ki [1]: 2700 nM | Ki (Orexin receptor type 2 [2]): 6.8 nM | Ratio Ki (Homo sapiens): 397

C[C@@H]1CC[C@@H](Oc2ccnc3c(F)cccc23)CN1C(=O)c1ccccc1N(C)C
Ki (Orexin receptor type 2 [2]): 370 nM

COc1cnc(O[C@@H]2CC[C@@H](C)N(C(=O)c3ccccc3-n3nccn3)C2)c2ccccc12
Ki [1]: 0.41 nM | Ki (Orexin receptor type 2 [2]): 0.24 nM
